# Assay results as given in ChEMBL document CHEMBL4118256, “Second Generation of Mannich Base-Type Derivatives with in Vivo Activity against Trypanosoma cruzi” (J Med Chem, 2018).
# Activity calls are given as the source filed them. No cut-off for these calls is given here.
# Assays:
# [1] = tested on: Trypanosoma cruzi; assay: Antitrypanosomal activity against Trypanosoma cruzi MHOM/Pe/2011/Arequipa DTU 5 trypamastigotes infected in Balb/c mouse assessed as reduction in parasitaemia level at 100 mg/kg, po once daily for 5 consecutive days starting from day 10 post infection measured up to day 50 post infection by Neubauer chamber method; assay type: functional, organism-based
# [2] = tested on: Mus musculus; assay: (§1) Nephrotoxicity in Balb/c mouse infected with Trypanosoma cruzi MHOM/Pe/2011/Arequipa DTU 5 trypamastigotes assessed as change in urea level in serum at 100 mg/kg, po once daily for 5 consecutive days starting from day 75 post infection measured on day 127 post infection by biochemical analysis relative to control; assay type: toxicity, organism-based; details: in vivo
# [3] = tested on: Mus musculus; assay: as §1, with “Hepatotoxicity” for “Nephrotoxicity”, “decrease” for “change”, “ratio of serum ALT to GPT” for “urea”, “level” for “level in serum”, “10” for “75”; assay type: toxicity, organism-based; design: scale not given: the % may be the effect or the level left; details: in vivo
# [4] = tested on: Trypanosoma cruzi; assay: (§2) Antitrypanosomal activity against Trypanosoma cruzi MHOM/Pe/2011/Arequipa DTU 5 trypamastigotes infected in Balb/c mouse assessed as reduction in parasitaemia reactivation at 20 mg/kg, po pretreated once daily for 5 consecutive days starting from day 75 post infection followed by cyclophosphamide-induced immunosuppression on day 100 post infection every 4 days for a maximum of 3 doses measured up to 1 week post immunosuppression by Neubauer chamber method; assay type: functional; design: scale not given: the % may be the effect or the level left
# In short: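 Female BALB/c mice (8-10 weeks, 20-25 g), groups of six, infected i.p. with 5 x 10^5 bloodstream trypomastigotes in 0.2 mL PBS; oral dosing 20 mg·kg-1 per day for 5 days in 5% DMSO/0.5% HPMC vehicle. After day 100 pi, cyclophosphamide 200 mg·kg-1 i.p. every 4 days, up to three doses. Within 1 week after the last dose, fresh-blood bloodstream trypomastigotes counted in a Neubauer chamber. Reactivation expressed relative to untreated infected controls.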
# [5] = tested on: Trypanosoma cruzi; assay: as §2, with “reactivation in adipose tissue” for “reactivation”, “day 10” for “day 75”, “measured on day 127” for “measured up to 1 week”, “post infection” for “post immunosuppression”, “by PCR” for “by Neubauer chamber”; assay type: functional; design: scale not given: the % may be the effect or the level left
# In short: (§3)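 Necropsy on day 127 pi after oral treatment and cyclophosphamide immunosuppression. Tissue DNA was amplified by PCR targeting the ~300 bp T. cruzi SOD gene, 200 nM each primer, 30 cycles with 55.5 °C annealing. Products run on 2 % agarose; positive organs counted out of six mice.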
# [6] = tested on: Trypanosoma cruzi; assay: as §2, with “reactivation in brain tissue” for “reactivation”, “day 10” for “day 75”, “measured on day 127” for “measured up to 1 week”, “post infection” for “post immunosuppression”, “by PCR” for “by Neubauer chamber”; assay type: functional; design: scale not given: the % may be the effect or the level left; in short: as §3
# [7] = tested on: Trypanosoma cruzi; assay: as §2, with “reactivation in muscle tissue” for “reactivation”, “day 10” for “day 75”, “measured on day 127” for “measured up to 1 week”, “post infection” for “post immunosuppression”, “by PCR” for “by Neubauer chamber”; assay type: functional; design: scale not given: the % may be the effect or the level left
# [8] = tested on: Trypanosoma cruzi; assay: as §2, with “reactivation in spleen tissue” for “reactivation”, “day 10” for “day 75”, “measured on day 127” for “measured up to 1 week”, “post infection” for “post immunosuppression”, “by PCR” for “by Neubauer chamber”; assay type: functional; design: scale not given: the % may be the effect or the level left
# [9] = tested on: Trypanosoma cruzi; assay: as §2, with “reactivation in stomach tissue” for “reactivation”, “day 10” for “day 75”, “measured on day 127” for “measured up to 1 week”, “post infection” for “post immunosuppression”, “by PCR” for “by Neubauer chamber”; assay type: functional; design: scale not given: the % may be the effect or the level left
# [10] = tested on: Trypanosoma cruzi; assay: Antitrypanosomal activity against Trypanosoma cruzi MHOM/Pe/2011/Arequipa DTU 5 trypamastigotes infected in Balb/c mouse assessed as reduction in Ig-G level in serum at 20 mg/kg, po once daily for 5 consecutive days starting from day 10 post infection measured on day 16 post infection by ELISA; assay type: functional, organism-based
# In short: (§4)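 Female BALB/c mice (8-10 weeks, 20-25 g), six per group, infected i.p. with 5 x 10^5 Arequipa bloodstream trypomastigotes. Compound was given orally once daily for 5 days from day 10 or day 75 pi, at 20 mg·kg-1 per day in 5 % DMSO/0.5 % HPMC. Anti-T. cruzi IgG in serum was measured by ELISA with Fe-SOD antigen, read as OD 490 nm.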
# [11] = tested on: Trypanosoma cruzi; assay: Antitrypanosomal activity against Trypanosoma cruzi MHOM/Pe/2011/Arequipa DTU 5 trypamastigotes infected in Balb/c mouse assessed as reduction in Ig-G level in serum at 20 mg/kg, po once daily for 5 consecutive days starting from day 75 post infection measured on day 81 post infection by ELISA; assay type: functional, organism-based; in short: as §4
# [12] = tested on: Trypanosoma cruzi; assay: Antitrypanosomal activity against Trypanosoma cruzi MHOM/Pe/2011/Arequipa DTU 5 trypamastigotes infected in Balb/c mouse assessed as reduction in splenomegaly at 20 mg/kg, po once daily for 5 consecutive days starting from day 75 post infection measured on day 127 post infection relative to control; assay type: functional, organism-based
# [13] = tested on: Mus musculus; assay: as §1, with “decrease” for “change”, “uric acid” for “urea”, “20” for “100”, “10” for “75”, “16” for “127”; assay type: toxicity, organism-based; design: scale not given: the % may be the effect or the level left; details: in vivo
# [14] = tested on: Mus musculus; assay: as §1, with “decrease” for “change”, “uric acid” for “urea”, “20” for “100”, “81” for “127”; assay type: toxicity, organism-based; design: scale not given: the % may be the effect or the level left; details: in vivo
# [15] = tested on: Mus musculus; assay: as §1, with “Cardiotoxicity” for “Nephrotoxicity”, “serum LDH” for “urea”, “level” for “level in serum”, “20” for “100”, “10” for “75”, “16” for “127”; assay type: toxicity, organism-based; details: in vivo
# In short: (§5)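 Serum clinical chemistry in Arequipa-infected female BALB/c mice. Oral 20 mg·kg-1 per day for 5 days, started day 10 or day 75 pi. Samples taken at day 16 pi or day 81 pi, and on necropsy day. Markers: CK-MB and LDH (U/L), AST, ALT and alkaline phosphatase (U/L), total bilirubin. Results scored relative to infected untreated controls; uninfected reference n = 15.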
# [16] = tested on: Mus musculus; assay: (§6) Hepatotoxicity in Balb/c mouse infected with Trypanosoma cruzi MHOM/Pe/2011/Arequipa DTU 5 trypamastigotes assessed as increase in ratio of serum ALT to GPT level at 20 mg/kg, po once daily for 5 consecutive days starting from day 10 post infection measured on day 16 post infection by biochemical analysis relative to control; assay type: toxicity, organism-based; details: in vivo
# [17] = tested on: Mus musculus; assay: as §6, with “total bilirubin” for “ratio of serum ALT to GPT”, “127” for “16”; assay type: toxicity, organism-based; details: in vivo
# [18] = tested on: Mus musculus; assay: as §1, with “Hepatotoxicity” for “Nephrotoxicity”, “alkaline phosphatase” for “urea”, “level” for “level in serum”, “20” for “100”, “10” for “75”; assay type: toxicity, organism-based; details: in vivo; in short: as §5
# [19] = tested on: Mus musculus; assay: as §1, with “increase” for “change”, “10” for “75”, “16” for “127”; assay type: toxicity, organism-based; details: in vivo
# [20] = tested on: Mus musculus; assay: as §6, with “serum AST” for “serum ALT”, “to GOT” for “to GPT”, “at […]” for “at 20”, “day 127” for “day 16”; assay type: toxicity, organism-based; details: in vivo
# [21] = tested on: Mus musculus; assay: as §1, with “Hepatotoxicity” for “Nephrotoxicity”, “increase” for “change”, “ratio of serum AST to GOT” for “urea”, “level” for “level in serum”; assay type: toxicity, organism-based; details: in vivo
# [22] = tested on: Mus musculus; assay: as §6, with “at […]” for “at 20”, “day 75” for “day 10”, “day 81” for “day 16”; assay type: toxicity, organism-based; details: in vivo
# [23] = tested on: Mus musculus; assay: as §1, with “Hepatotoxicity” for “Nephrotoxicity”, “increase” for “change”, “alkaline phosphatase” for “urea”, “level” for “level in serum”, “81” for “127”; assay type: toxicity, organism-based; details: in vivo
structure (smiles),measurement,setting,value
COc1ccc(C(=O)CCN2CCN(c3ccc(Cl)cc3)CC2)cc1,Activity,[1],Active
same,Activity,[2],< 10%
same,Activity,[3],<= 10%
O=C(Cn1ccnc1[N+](=O)[O-])NCc1ccccc1 [BENZNIDAZOLE],Activity,[4],51%
same,Activity,[5],33%
same,Activity,[6],33%
same,Activity,[7],33%
same,Activity,[8],33%
same,Activity,[9],33%
same,Activity,[10],Active
same,Activity,[11],inactive
same,Activity,[12],Active
same,Activity,[13],> 40%
same,Activity,[14],> 40%
same,Activity,[15],< 10%
same,Activity,[16],> 40%
same,Activity,[17],<= 10%
same,Activity,[18],< 10%
COc1ccc(C(=O)CCN2CCN(c3ccc(F)cc3)CC2)cc1,Activity,[19],<= 30%
COc1ccc(C(=O)CCN2CCN(c3ccc([N+](=O)[O-])cc3)CC2)cc1,Activity,[20],<= 30%
same,Activity,[21],<= 20%
same,Activity,[22],<= 30%
same,Activity,[23],<= 10%
